The target of series [1] is T1, Peroxisome proliferator-activated receptor gamma (Homo sapiens, UniProt P37231).
T1 sequence (P37231 whole entry): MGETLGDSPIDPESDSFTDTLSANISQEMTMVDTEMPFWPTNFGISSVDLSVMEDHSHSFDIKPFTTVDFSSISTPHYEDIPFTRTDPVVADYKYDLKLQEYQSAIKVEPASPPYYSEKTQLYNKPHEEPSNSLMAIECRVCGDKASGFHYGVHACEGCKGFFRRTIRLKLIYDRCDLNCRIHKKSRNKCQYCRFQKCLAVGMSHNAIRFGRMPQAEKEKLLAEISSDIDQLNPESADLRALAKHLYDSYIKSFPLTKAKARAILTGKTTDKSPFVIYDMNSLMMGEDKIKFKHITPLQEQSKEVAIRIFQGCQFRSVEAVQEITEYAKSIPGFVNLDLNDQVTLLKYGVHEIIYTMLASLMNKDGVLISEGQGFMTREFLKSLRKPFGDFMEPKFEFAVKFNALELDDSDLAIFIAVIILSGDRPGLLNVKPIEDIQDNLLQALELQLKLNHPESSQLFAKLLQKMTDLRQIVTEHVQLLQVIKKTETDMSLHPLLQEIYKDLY
Briefly: Agonist activity at recombinant human PPARgamma LBD (205 to 505 residues) expressed in African green monkey COS-1 cells incubated for 18 hrs by luciferase reporter gene assay. In kind it is cell-based. Put shortly: (§1)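 Transient Gal4 one-hybrid assay in COS-1 cells (7×10^4 per well), transfected 24 h after seeding. Plasmids were Gal4-DBD fused to the human nuclear receptor LBD, a 5×UAS-SV40 luciferase reporter and pRL-CMV Renilla control. Ligand in DMSO (final 0.1%) was added 5 h post-transfection. Dual-luciferase activity was read after 18 h, expressed as RLU, from three biological replicates in quadruplicate.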
In general terms: Reporter assays use an easily measured gene product as a stand-in for the process of interest.

The nature of series [2]: Cytotoxicity against African green monkey COS-1 cells assessed as cell viability at EC50 concentration for PPAR activation assay by XTT assay. It counts as cell-based. Particulars: chlorocebus aethiops, read-out: Activity. A digest of the protocol:
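Run on COS-1 cells treated in parallel with the Gal4-LBD PPAR reporter assays. Metabolic NAD(P)H flux was measured by kit XTT assay per the maker's protocol. Absorbance was read at 450/690 nm.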
Background: Tetrazolium dyes change colour on reduction, which living cells bring about.

Series [3] concerns the target T2, Retinoic acid receptor RXR-alpha (Homo sapiens) (UniProt P19793).
T2 sequence (whole entry): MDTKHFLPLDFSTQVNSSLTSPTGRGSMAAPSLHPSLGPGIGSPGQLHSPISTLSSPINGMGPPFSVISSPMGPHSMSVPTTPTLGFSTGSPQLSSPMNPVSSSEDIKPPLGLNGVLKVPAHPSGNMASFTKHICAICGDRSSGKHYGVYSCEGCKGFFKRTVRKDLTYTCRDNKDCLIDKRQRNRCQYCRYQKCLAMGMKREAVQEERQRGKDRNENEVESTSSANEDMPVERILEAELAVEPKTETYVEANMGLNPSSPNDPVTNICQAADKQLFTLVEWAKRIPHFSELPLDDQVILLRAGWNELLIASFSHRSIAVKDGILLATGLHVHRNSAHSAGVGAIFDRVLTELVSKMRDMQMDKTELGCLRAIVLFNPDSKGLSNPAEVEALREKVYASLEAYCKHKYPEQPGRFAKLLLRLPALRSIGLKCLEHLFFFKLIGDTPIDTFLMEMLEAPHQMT
As to the kind of experiment: Agonist activity at recombinant human RXRalpha LBD (202 to 462 residues) expressed in African green monkey COS-1 cells at 25 to 50 uM incubated for 18 hrs by luciferase reporter gene assay. As to conditions: dose 25-50 µM. In kind it is cell-based. A digest of the protocol: as §1

For series [4], the target named is T3, Peroxisome proliferator-activated receptor alpha (Homo sapiens) (UniProt Q07869).
T3 sequence (whole entry): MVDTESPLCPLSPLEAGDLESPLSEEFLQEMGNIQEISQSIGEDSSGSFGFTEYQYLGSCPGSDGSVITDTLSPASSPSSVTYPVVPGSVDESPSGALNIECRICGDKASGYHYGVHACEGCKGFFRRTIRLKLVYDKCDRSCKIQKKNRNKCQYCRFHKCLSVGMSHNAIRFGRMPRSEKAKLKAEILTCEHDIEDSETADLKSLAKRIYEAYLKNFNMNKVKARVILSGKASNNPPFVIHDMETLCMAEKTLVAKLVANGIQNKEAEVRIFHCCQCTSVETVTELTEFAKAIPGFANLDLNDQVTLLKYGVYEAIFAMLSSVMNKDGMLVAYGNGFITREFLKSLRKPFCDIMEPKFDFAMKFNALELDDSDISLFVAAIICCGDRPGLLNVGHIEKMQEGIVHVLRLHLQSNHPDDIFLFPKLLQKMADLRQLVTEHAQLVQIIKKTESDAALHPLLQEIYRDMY
As to the kind of experiment: Agonist activity at human PPARalpha in 8 day differentiated human SGBS cells assessed as increase in CPT1A gene expression at 25 uM incubated for 24 hrs by SYBR-green based qPCR analysis. It counts as cell-based. Particulars: filed as agonist. A digest of the protocol: (§2)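 SGBS preadipocytes were seeded at passage P6-P8 and grown to confluence. They were differentiated for 4 days in Quickdiff (3FC plus dexamethasone, IBMX and rosiglitazone), then kept in 3FC with medium renewed every fourth day. On day 8, cells were stimulated for 24 h in 3FC with compound:BSA or rosiglitazone. SYBR-green qPCR used gene-specific primers. Data are mean ± SEM of three biological replicates in duplicate.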

For series [5], the system named is SGBS. Briefly: Induction of adipogenesis in 8 day differentiated human SGBS cells assessed as increase in PLIN1 mRNA expression at 25 uM measured upto 12 days by qRT-PCR analysis. In kind it is functional, cell-based. Particulars: time day <=12. A digest of the protocol: (§3)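 SGBS cells were grown to confluence (day 0). Quickdiff medium was supplemented with compound or rosiglitazone for 4 days, followed by 3FC medium. DMSO or DMSO:BSA served as control. RNA was harvested on days 0, 4, 8 and 12, and expression was measured by SYBR-green qPCR. Data are mean ± SEM of at least three biological replicates in duplicate.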
(Quantitative PCR measures a nucleic acid by following its amplification.)

Series [6] relates to SGBS. Briefly: Induction of adipogenesis in 8 day differentiated human SGBS cells assessed as increase in ADIPOQ mRNA expression at 25 uM measured over 12 days by qRT-PCR analysis. In kind it is functional, cell-based. Particulars: time 12.0 day. Put shortly: as §3
Series [7] has as its system SGBS. As to the kind of experiment: Induction of adipogenesis in 8 day differentiated human SGBS cells assessed as upregulation of steroid biosynthesis genes at 25 uM incubated for 8 days by Illumina sequencing method. In kind it is functional, cell-based. Put shortly: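 SGBS cells were differentiated for 8 days: Quickdiff for days 0-4 with 2 µM rosiglitazone or 25 µM oxo-fatty acid:BSA, then 3FC. Total RNA was extracted (RIN 9.80-10.00) and strand-specific TruSeq libraries were sequenced on NextSeq 500 (2×75 bp paired-end). Reads were aligned to hg19 and quantified as RPKM. Data were expressed as log2 fold over day-0 cells (n = 2-4) and grouped into KEGG gene sets.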

Series [8] deals with T4, Peroxisome proliferator-activated receptor gamma (Homo sapiens) (UniProt P37231).
T4 sequence (whole entry): T1 sequence (P37231 whole entry)
As to the kind of experiment: Agonist activity at human PPARgamma in 8 day differentiated human SGBS cells assessed as increase in ADIPOQ gene expression at 25 uM incubated for 24 hrs by SYBR-green based qPCR analysis. Particulars: filed as agonist. It counts as cell-based. Put shortly:
as §2

In series [9] the target is T4, Peroxisome proliferator-activated receptor gamma (Homo sapiens). Briefly: Agonist activity at human PPARgamma in 8 day differentiated human SGBS cells assessed as decrease in CXCL1 gene expression at 25 uM incubated for 24 hrs by SYBR-green based qPCR analysis. In kind it is cell-based. As to conditions: filed as agonist.

pEC50: −log10 of the molar value. Activity calls are given as the source filed them. No cut-off for these calls is given here.

As to `CCCCC/C=C/C(=O)CCCCCCCC(=O)O`, in [1], the pEC50 was 5.07. Besides, in [2], the viability is over 90%. The outcome in series [3] was inactive. The outcome (in series [4]; in the series with SGBS [5]; with SGBS [6]; in the series on SGBS [7]; in series [8]; in series [9]) was Active.
As to `CCCCCCCC(=O)/C=C/CCCCCC(=O)O`, the pEC50 in [1] is 5.00. Besides, the viability in [2] is over 90%. In addition, the result in series [3] was inactive. In addition, the result (in series [4]; with SGBS [5]; in the series on SGBS [6]; with SGBS [7]; in series [8]; in [9]) was Active.

The term pEC50 denotes the negative decadic logarithm of the EC50, by convention in mol/L.

Source of the values: ChEMBL document CHEMBL4715825, “Synthesis and biological evaluations of marine oxohexadecenoic acids: PPARα/γ dual agonism and anti-diabetic target gene effects” (Eur J Med Chem, 2018).
